From PubChem BioAssay
Efflux pump inh: inhibitors of Candida efflux pumps in yeast, primary screen, S. cerevisiae, Nile Red, multiplex; AID 485275, 2010; hit rate 0.44% among 330,000; inhibition, % at 10 µM; S. cerevisiae Candida pump triplex;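 active = plate passing quality check with inhibition over a set limit, or well fluorescence over plate mean plus 4 SD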;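 also: Nile Red retained in pooled yeast measured as flow cytometry median fluorescence; 0% = buffer negative control and 100% = Enniatin B positive control; higher means more Nile Red kept so more efflux inhibition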
ABCB1 inh: ABCB1 efflux pump inhibitors, primary screen, cell-based, multiplex, flow cytometry, ABCG2 counter-screen | inhibition, % at 6.6 µM | CCRF-Adr cells, JC-1 efflux | hit rate 0.067% among 190,000 | AID 1326, 2008; in the data active = inhibition above about 40%;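 also: 0% = vehicle and 100% = reference inhibitor; higher value means more JC-1 retained so stronger ABCB1 efflux block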
MEKK2mut PB1 HTS: MEK5 binding signal on mutant MEKK2 PB1, primary screen, biochemical, multiplex bead flow cytometry, Alexa488-MEK5. Alexa488-MEK5 binding to MEKK2 mutant. percent response, % at 10 µM. hit rate 0.35% among 290,000; in the data active = percent response above about 24%, passing the limit was not always enough
MEKK3 PB1 HTS: modulators of MEKK3-MEK5 PB1 binding, primary screen, biochemical, wildtype MEKK3, multiplex bead flow cytometry, Alexa488-MEK5 | Mitogen-activated protein kinase kinase kinase 3 (Homo sapiens), Q99759 | bead-based flow cytometry, Alexa488-MEK5 binding to MEKK3; actives lie on both sides; 0 = blocked by unlabeled MEK5, 100 = vehicle | binding response (% of control), % at 10 µM | hit rate 1.4% among 290,000;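 active = binding response more than 3 SD above or below the average of its plate-row segment, actives on both sides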;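 also: Alexa488 bead fluorescence after subtracting the streptavidin-only scavenger bead signal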
ABCG2 block: ABCG2 efflux pump inhibitors, primary screen, multiplex with ABCB1, IgMXP3 cells, flow cytometry | Broad substrate specificity ATP-binding cassette transporter ABCG2 (Homo sapiens), Q9UNQ0 | JC-1 efflux | inhibition, % at 6.6 µM | hit rate 0.1% among 190,000;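 active = inhibition above 80%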;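 also: 0% = DMSO and 100% = nicardipine control wells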
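test system = two drug-resistant human cell lines, ABCG2 and ABCB1 | amount = 3 million cells/mL final, two lines in 1:1 ratio | reagent = JC-1 transporter substrate | doses = one concentration, 6.6 µM final | incubation = 10 min at 25 °C | signal = flow cytometric JC-1 green MFI at 530 nm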
MEKK2wt PB1 HTS: modulators of MEK5 binding to wildtype MEKK2, primary screen, biochemical, multiplex bead flow cytometry, Alexa488-MEK5 | Mitogen-activated protein kinase kinase kinase 2 (Homo sapiens), Q9Y2U5 | Alexa488-MEK5 binding to MEKK2 WT; actives lie on both sides | binding response (% of control), % at 10 µM | hit rate 1.1% among 290,000 | AID 1531, 2009; in the data active = binding response below about 67% or above about 130%
MEKK2wt confirm: modulators of MEK5 binding to wildtype MEKK2, confirmation, biochemical, single concentration, multiplex bead flow cytometry; shares compounds with MEKK3 PB1 HTS; Alexa488-MEK5 binding to MEKK2 WT; actives lie on both sides; binding response (% of control), % at 10 µM; hit rate 2.4% among 5,900; in the data active = binding response below about 16% or above about 210%; inactive = in between
MEKK2mut confirm: mutant MEKK2 PB1-MEK5 binding signal retest – biochemical, single concentration, multiplex bead flow cytometry, confirmation; hit rate 2% among 5,900; Alexa488-MEK5 binding to MEKK2 mutant; shares compounds with MEKK3 PB1 HTS; percent response, % at 10 µM; in the data active = percent response mostly above about 71%, no sharp cut-off; inactive = mostly below about 38%;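 also: higher means compound restores mutant binding toward wildtype level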
MEKK3-MEK5 inh: MEKK3 wild-type PB1 binding to MEK5, inhibitors, confirmation, biochemical, bead multiplex flow cytometry, single concentration, wildtype | shares compounds with MEKK3 PB1 HTS | Alexa488-MEK5 binding to MEKK3; hits give low values | binding response (% of control), % at 10 µM | hit rate 1.8% among 5,900 | AID 1894, 2009;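 active = binding response below 72% of control, or above a set upper limit, though filed actives all read lower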;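 also: 100% = DMSO only wells and 0% = binding blocked by excess unlabeled MEK5; lower values mean stronger disruption of MEK5 binding to MEKK3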
* = called active by the depositor; · = no result given; [ ] = remark or other dose. Rows were chosen to be rich in hits. Some 2.5% of all compounds tested hit in one or more screens of this group.

SMILES	Efflux pump inh	ABCB1 inh	MEKK2mut PB1 HTS	MEKK3 PB1 HTS	ABCG2 block	MEKK2wt PB1 HTS	MEKK2wt confirm	MEKK2mut confirm	MEKK3-MEK5 inh
CN(Cc1ccccc1)S(=O)(=O)c1ccc2c(c1)n(C)c(=O)n2C	0	0	-41	2.0*[inhibitor]	0	1.0*[inhibitor]	101	5	103
CC1CN(C(=O)c2cc3ccccc3oc2=O)CC(C)O1 (stereo not drawn)	0	1	-8	82*[inhibitor]	1	96	101	-2	99
Cc1cc([N+](=O)[O-])cc2c1NC(=O)C2(O)N1CCCC(C)C1 (stereo not drawn)	0	·	8	101	·	106	·	·	·
COc1ccc(C(CC(=O)c2ccc(O)cc2)S(=O)(=O)c2ccc(C)cc2)cc1 (stereo not drawn)	0	1	-18	26*[inhibitor]	4	37*[inhibitor]	98	-4	99
O=[N+]([O-])c1cc(Cl)ccc1N1CCCC1	0	2	-7	106	9	95	·	·	·
O=c1oc2ccc3ccccc3c2cc1-c1nnc(-c2ccccc2)o1	0	0	-3	99	1	91	·	·	·
COc1cccc(Nc2nc(Nc3ccc(Cl)c(C(=O)O)c3)nc(C)c2[N+](=O)[O-])c1	0	·	·	·	·	·	·	·	·
CCCNC(=S)NC1CC2CCC(C1)N2Cc1ccccc1 (stereo not drawn)	0	0	-11	82*[inhibitor]	0	88	101	1	98
COc1cccc2c1NC(C(=O)O)C1CC=CC21 (stereo not drawn)	0	-3	-40	79	-23	29*[inhibitor]	86	-9	84
Cc1ccc(C(=O)CC(C(=O)O)n2cncn2)cc1 (stereo not drawn)	·	·	-3	101	·	102	·	·	·
N#CC(c1ccc(Cl)cc1)c1ccc(Cl)nn1 (stereo not drawn)	0	1	9	102	1	103	·	·	·
COc1ccc(Nc2nc(-c3cccs3)nc3ccccc23)cc1S(=O)(=O)N1CCOCC1	0	·	·	·	·	·	·	·	·
COc1cc(/C=C2\SC(=S)N(CC(=O)Nc3ccccn3)C2=O)cc(OC)c1OC	0	-2	2	99	-13	85	·	·	·
Cc1oc2c(CN3CCCC3)c(O)ccc2c(=O)c1-c1ccc(Cl)cc1	0	0	-37	97	6	76	·	·	·
Cc1coc2c1C(=O)C(=O)c1c-2ccc2c(C)cccc12	0	·	1	120	·	138*	101	1	107
O=[N+]([O-])c1ccc(C2=NN(c3ccccc3)C(c3ccco3)C2)cc1 (stereo not drawn)	·	·	124*	107	·	33*	83	-33	93
O=C(Cn1c(=O)n(-c2ccccc2)c(=O)c2oc3ccccc3c21)Nc1ccccc1	0	0	0	131*	0	103	106	4	102
O=C(NCc1nc(-c2ccccc2)no1)c1cccs1	0	0	-39	0.0*[inhibitor]	17	-4.0*[inhibitor]	95	0	99
COc1ccc(C[C@H]2CN3C(=NC[C@@H]3Cc3ccc(O)cc3)N2CCNC(=O)c2ccc(C)c(Br)c2)cc1	·	0	96*	111	1	247*	196	48	109
